The list is not random: actives were taken first. Their share in the collection is about 2.5%.
UCH37 DUB inh: inhibitors of human deubiquitinating enzyme UCH37. Q9Y5K5. purified proteasome/UCH37, Ub-AMC cleavage fluorescence. inhibition, % (no concentration beside the values). 330,000 compounds, 0.33% hits. AID 588478;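 active = mean inhibition over replicate wells above about 20%, limit read from the data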;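 also: 0% = compound-free wells with enzyme and 100% = wells lacking proteasome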
Target sequence (Q9Y5K5 whole entry, looked up): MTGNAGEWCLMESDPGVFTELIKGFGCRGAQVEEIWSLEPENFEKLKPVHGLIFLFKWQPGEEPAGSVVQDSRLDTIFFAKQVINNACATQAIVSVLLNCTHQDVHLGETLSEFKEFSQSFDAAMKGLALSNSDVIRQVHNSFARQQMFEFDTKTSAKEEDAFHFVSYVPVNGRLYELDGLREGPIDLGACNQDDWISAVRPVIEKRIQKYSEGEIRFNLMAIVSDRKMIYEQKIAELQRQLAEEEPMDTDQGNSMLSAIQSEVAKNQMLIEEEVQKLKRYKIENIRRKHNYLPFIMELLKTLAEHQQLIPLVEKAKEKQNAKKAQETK
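Assay system: Proteasome-bound UCH37. Buffer or medium: pH 7.4 Tris-HCl (50 mM) with ovalbumin, ATP-MgCl2, DTT. Incubation: 30 min preincubation with enzyme, 25 min cleavage at room temperature. Measured by: fluorescence, ex 355 nm, em 460 nm. Read-out basis: percent inhibition. Control set: wells without proteasome as full block, compound-free enzyme plus substrate as uninhibited.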
MEKK3 PB1 HTS: MEKK3-MEK5 PB1 interaction, increase or decrease; Q99759; bead-based flow cytometry, Alexa488-MEK5 binding to MEKK3; actives lie on both sides; 0 = blocked by unlabeled MEK5, 100 = vehicle; binding response (% of control), % at 10 µM; 290,000 compounds, 1.4% hits; AID 1529;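 active = binding response more than 3 SD above or below the average of its plate-row segment, actives on both sides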;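 also: Alexa488 bead fluorescence after subtracting the streptavidin-only scavenger bead signal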
MEKK2 mut-MEK5: signal of MEK5 binding to mutant human MEKK2 PB1 domain; bead flow cytometry, Alexa488-MEK5 binding to MEKK2 mutant; percent response, % at 10 µM; 290,000 compounds, 0.35% hits; AID 1530; in the data active = percent response above about 24%, passing the limit was not always enough
MEKK2 WT-MEK5: raises or lowers MEK5 binding to wildtype human MEKK2 PB1 domain. 290,000 compounds, 1.1% hits. bead flow cytometry, Alexa488-MEK5 binding to MEKK2 WT; actives lie on both sides. binding response (% of control), % at 10 µM. Q9Y2U5; in the data active = binding response below about 67% or above about 130%
Rce1 inh: blocks yeast Ras-converting enzyme; Q03530; yeast membranes, quenched prenylated peptide cleavage fluorescence; calls only; 290,000 compounds, 0.27% hits; AID 2563;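 active = fall in fluorescence gain of 50% or more versus controls, with final raw signal at or below 3038400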;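 also: plate controls were neutral control wells for no effect and wells lacking membranes for full effect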
Target sequence (Q03530 whole entry, looked up): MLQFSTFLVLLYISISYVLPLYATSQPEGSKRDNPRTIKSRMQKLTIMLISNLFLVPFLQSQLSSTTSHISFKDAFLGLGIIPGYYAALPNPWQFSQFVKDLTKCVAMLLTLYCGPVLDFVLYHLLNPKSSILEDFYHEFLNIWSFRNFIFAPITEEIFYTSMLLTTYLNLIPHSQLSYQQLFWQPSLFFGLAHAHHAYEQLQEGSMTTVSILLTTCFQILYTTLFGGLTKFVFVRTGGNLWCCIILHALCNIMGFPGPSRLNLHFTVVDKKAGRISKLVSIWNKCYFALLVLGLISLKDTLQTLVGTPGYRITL
T cell HTS: modulates CD8 T cell binding to vesicles; 2C CD8+ T cell-vesicle binding, flow cytometry; active compounds read low; response (vesicle binding), % at 7 µM; 330,000 compounds, 0.068% hits; AID 2052;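 active = response, share of CD8 T cells binding vesicles, and their 90th percentile fluorescence all below set limits, cut at about 80% in these data, passing the limit was not always enough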;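 also: values below 100% mean blocked vesicle binding to the CD8+ T cells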
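Material: murine 2C transgenic CD8+ T lymphocytes / Also added: QL9-peptide-loaded Drosophila micro-vesicles bearing Ld, ICAM-1 and B7-1 / Schedule: binding step 1.5 h, 37 °C, antibody labelling 20 min, ice / Signal: flow cytometry, PE anti-B7-1 (FL2) versus Alexa647 anti-CD8 (FL8), PFA-fixed / Evaluation: percent CD8+ FL2 mean versus row control / Benchmarks: naked versus QL9-loaded vesicles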
MEKK2wt confirm: raises or lowers MEK5 binding to wildtype human MEKK2, retest | shares compounds with MEKK3 PB1 HTS | bead flow cytometry, Alexa488-MEK5 binding to MEKK2 WT; actives lie on both sides | binding response (% of control), % at 10 µM | 5,900 compounds, 2.4% hits | AID 1892; in the data active = binding response below about 16% or above about 210%; inactive = in between
MEKK2mut confirm: signal of MEK5 binding to mutant human MEKK2, retest; shares compounds with MEKK3 PB1 HTS; 5,900 compounds, 2% hits; percent response, % at 10 µM; bead flow cytometry, Alexa488-MEK5 binding to MEKK2 mutant; in the data active = percent response mostly above about 71%, no sharp cut-off; inactive = mostly below about 38%;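 also: higher means compound restores mutant binding toward wildtype level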
MEKK3 confirm: confirmation of inhibitors of MEK5 binding to human MEKK3; shares compounds with MEKK3 PB1 HTS; bead flow cytometry, Alexa488-MEK5 binding to MEKK3; active compounds read low; binding response (% of control), % at 10 µM; 5,900 compounds, 1.8% hits; AID 1894;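 active = binding response below 72% of control, or above a set upper limit, though filed actives all read lower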;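 also: 100% = DMSO only wells and 0% = binding blocked by excess unlabeled MEK5; lower values mean stronger disruption of MEK5 binding to MEKK3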
* marks the source's active call; other numbers are inactive results; i = inactive; . = no result shown; [ ] = dose if it differs, or a comment.

SMILES	UCH37 DUB inh	MEKK3 PB1 HTS	MEKK2 mut-MEK5	MEKK2 WT-MEK5	Rce1 inh	T cell HTS	MEKK2wt confirm	MEKK2mut confirm	MEKK3 confirm
COc1ccc(-c2csc(NC(=O)CS(=O)(=O)c3ccccc3)n2)cc1	-3	.	.	.	i	340	.	.	.
O=C(NN=Cc1ccc2c(c1)OCO2)c1ccc(COc2cccc3cccnc23)cc1	3	.	.	.	.	.	.	.	.
COc1cc2oc(-c3ccc(O)cc3)cc(=O)c2c(OC)c1O	.	37*[inhibitor]	-14	35*[inhibitor]	i	.	100	-5	101
CCCCC[n+]1ccn(C2=C([O-])c3ccccc3C(=O)/C2=N\S(=O)(=O)c2ccc(Br)cc2)c1	7	94	-5	96	i	i	.	.	.
CCN(CC)CCOC(=O)c1ccc(N/C=C(/C#N)c2nc(-c3cc4ccccc4oc3=O)cs2)cc1	4	15*[inhibitor]	-44	36*[inhibitor]	i	115	14*[inhibitor]	-29	13*
C(=C\c1nc(-c2cccnc2)no1)/c1ccccc1	0	3.0*[inhibitor]	-46	6.0*[inhibitor]	i	376	98	-1	99
NC(=O)C(N=Nc1ccccc1)=NNc1ccccc1	-2	.	.	.	.	.	.	.	.
CN(C)CCN(C(=O)/C=C/c1cccs1)c1nc2ccc(F)cc2s1	-5	102	21	127	i	337	.	.	.
O=C(NN=Cc1ccc(-c2ccccc2[N+](=O)[O-])o1)C1COc2ccccc2O1 (stereo not given)	6	.	.	.	.	.	.	.	.
Cc1ccc(CNC(=O)C(=O)NCC(c2ccco2)N2CCOCC2)cc1 (stereo not given)	0	129*	0	102	i	236	103	-3	98
COc1ccc(C(O)(C(=O)NNc2ccc(C)cc2)c2cccs2)cc1 (stereo not given)	2	122*	5	115	i	183	101	-1	106
N#Cc1nc(COc2ccccc2F)oc1NCCCn1ccnc1	3	1.0*[inhibitor]	-26	2.0*[inhibitor]	i	271	97	2	93
COc1cc(OC)c(OC)cc1CCC(C)NCCC(c1ccccc1)c1ccccc1 (stereo not given)	.	111	18	166*	i	214	120	6	99
CCCN1CCC(=NNC(=O)CSc2cc(C)c(Br)cc2C)CC1	6	136*	1	111	i	248	115	7	104
OC(CN1CCCC1)Cn1ccc2ccccc21 (stereo not given)	3	101	31*	146*	i	430	163	33	105
CCC(C)=NN=Cc1c(O)n(CC)c2cc(C3=NNC(=O)CC3)ccc12	9	.	.	.	.	.	.	.	.
O=C(Nc1nccs1)c1ccc(N2C(=O)[C@@H]3[C@H](C2=O)[C@H]2C=C[C@@H]3C2)cc1	6	98	-3	100	.	54	.	.	.
CCOC(=O)N1CCC(N2C(=O)c3ccccc3C2Nc2ccc(C)cc2)CC1 (stereo not given)	0	108	6	112	i	380	.	.	.
Cc1nn(-c2ccc(Cl)cc2)c(Cl)c1C=NNC(=O)c1ccc(NS(=O)(=O)c2cccs2)cc1	3	.	.	.	.	.	.	.	.
C#CCOCCOCCOCCNc1nc(N2CCN(C(=O)C(CCC(=O)O)n3cc(C(N)CC(C)C)nn3)CC2)nc(N2CCN(C(=O)C(Cc3cc4ccccc4[nH]3)n3cc(C(N)Cc4ccc(O)cc4)nn3)CC2)n1 (stereo not given)	1	105	19	131	i	503	.	.	.
COc1ccc(/C=C/C(=O)OCC(=O)Nc2cccc(C(C)=O)c2)cc1	-1	149*	0	108	i	0	106	2	105
CN(C)CCCN(C(=O)c1ccco1)c1nc2ccc(Br)cc2s1	6	106	17	135	i	140	.	.	.
COc1ccc(-n2c(=O)c3ccccc3n(CC(=O)NC3CCCCC3)c2=O)cc1	0	124*	4	121	.	270	104	2	102
CCOc1ccc(C(=O)Nc2ccc(N3CCN(C)CC3)cc2)cc1Br	-20	100	24*	129	i	430	120	13	103
Cc1ccc(C=Nn2c(-c3cccnc3)n[nH]c2=S)o1	4	.	.	.	.	.	.	.	.
SMILES	UCH37 DUB inh	MEKK3 PB1 HTS	MEKK2 mut-MEK5	MEKK2 WT-MEK5	Rce1 inh	T cell HTS	MEKK2wt confirm	MEKK2mut confirm	MEKK3 confirm
Cc1cccc(OCC(O)Cn2c(=N)n(Cc3ccccc3)c3ccccc32)c1 (stereo not given)	3	95	-2	116	i	488	.	.	.
COc1cccc(Nc2nc(NCC3CCCO3)c3ccccc3n2)c1 (stereo not given)	-29	106	20	144*	i	235	141	31	105
Cc1ccc(NC(=O)CCNS(=O)(=O)c2ccccc2)c(C(=O)c2ccccc2)c1	5	138*	1	110	i	639	100	2	104
CC1(C(=O)N/N=C/c2ccc([N+](=O)[O-])o2)CC1(Br)Br (stereo not given)	.	132*	1	103	i	261	101	-4	104
O=C(NCc1ccco1)C1CC(c2ccc(Cl)c(Cl)c2)=NO1 (stereo not given)	4	39*[inhibitor]	-18	42*[inhibitor]	i	202	103	4	103
CCCCCCCCCCCCCCCCn1cc[n+](C)c1	76*	113	76*	213*	i	221	148	17	100
Cc1ccc(C)c(NC(=O)CSc2c(C)n[nH]c2C)c1	0	101	-4	103	.	215	.	.	.
C=CCN(C(=O)CSc1nc2c(sc3ccccc32)c(=O)n1CCN(CC)CC)c1ccccc1	-1	117	65*	192*	i	0	142	10	98
O=C(O)c1cc(O)ccc1NC(=O)c1cccc2ccccc12	6	132*	26	122	i	147	100	-3	103
CN(/N=C/C=C/c1ccccc1)C1=NS(=O)(=O)c2ccccc21	.	134*	0	106	i	459	102	-3	97
COc1cc(/C=N/NC(=O)C2(O)c3ccccc3-c3ccccc32)ccc1O	.	148*	0	108	i	338	99	-11	100
N=C1/C(=C/c2coc3ccccc3c2=O)C(=O)N=C2SC(c3ccco3)=NN12	-14	94	-3	93	i	752	.	.	.
CSc1c(CC(=O)Nc2ccccc2)n(C)c2ccccc12	1	104	7	110	i	224	.	.	.
CC(C)NC(=O)CC(=O)NN=Cc1ccc(Br)cc1	1	.	.	.	.	.	.	.	.
Cc1nc2c(cc1C(=O)N/N=C/c1ccc([N+](=O)[O-])cc1)c(=O)n(C)c(=O)n2C	.	135*	1	108	i	334	105	12	111
